From ChEMBL document CHEMBL4014309, “Development of an Acrylate Derivative Targeting the NLRP3 Inflammasome for the Treatment of Inflammatory Bowel Disease” (J Med Chem, 2017)
Where a name gives a salt, the structure may show the parent alone. Active and inactive are the calls of the source. No cut-off for these calls is given here.

How the values were obtained:
[1] = Cysteamine reactivity of the compound in PBS assessed as second order rate constant for free cysteamine release at 250 uM and pH 7.4 after 90 mins by DTNB reagent based RP-UHPLC analysis
Summary of the method: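 Compound (250 µM) was mixed with equimolar cysteamine in pH 7.4 PBS containing 12.5% CH3CN at 37 °C. Free cysteamine was tracked with DTNB at several time points over 90 min. Second-order k2 came from 1/[CAM] = 1/[CAM]0 + kt, using 3–10 points per plot; mean ± SEM of ≥3 experiments.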

[2] = Cytotoxicity against human THP1 cells assessed as reduction in cell viability after 72 hrs by MTT assay; format: cell-based; conditions: THP-1 cells, read-out: TC50
Summary of the method: (§1)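 Human THP-1 cells were exposed to 0.1–100 µM for 72 h, and viability was read by MTT. TC50 is the concentration that cuts viability by 50%; percent viable cells at 100 µM is also reported. Mean ± SEM of ≥3 experiments.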

serum albumin = serum albumin (Homo sapiens, UniProt P02768); test: Binding affinity to human serum albumin after 5 mins by RP-UHPLC analysis; format: ADME; conditions: read-out: PB (converted)
[3] = target: NACHT, LRR and PYD domains-containing protein 3 (Homo sapiens) (UniProt Q96P20); test: Inhibition of recombinant human NLRP3 ATPase assessed as hydrolysis of ATP at 100 uM preincubated for 15 mins followed by addition of ATP measured after 40 mins by ADP-Glo assay
Summary of the method: (§2)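 Human recombinant NLRP3 (0.105 µg) in 20 mM Tris-HCl pH 7.8, 133 mM NaCl, 20 mM MgCl2, 3 mM KCl, 0.56 mM EDTA, 0.5% DMSO. Compound (100 or 50 µM) was preincubated 15 min at 37 °C, then ATP (250 µM) was added for 40 min at 37 °C. ADP was read by ADP-Glo luminescence. Result is % inhibition vs vehicle; mean ± SEM, ≥3 experiments.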

[4] = target: NACHT, LRR and PYD domains-containing protein 3 (Homo sapiens) (UniProt Q96P20); test: Inhibition of recombinant human NLRP3 ATPase assessed as hydrolysis of ATP at 50 uM preincubated for 15 mins followed by addition of ATP measured after 40 mins by ADP-Glo assay; summary of the method: as §2
[5] = target: NACHT, LRR and PYD domains-containing protein 3 (Homo sapiens) (UniProt Q96P20); test: Inhibition of NLRP3 in PMA-differentiated and LPS-primed human THP1 cells assessed as decrease in ATP-induced pyroptosis measured as LDH activity at 10 uM preincubated for 1 hr followed by ATP addition measured after 1 hr by colorimetric assay relative to control
Summary of the method: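 THP-1 cells were PMA-differentiated and LPS-primed, then pretreated with vehicle or compound (10 µM, 1 h). Pyroptosis was triggered with ATP (5 mM). LDH in supernatant was measured colorimetrically 1 h after ATP and expressed as percent decrease versus vehicle, mean ± SEM of ≥3 experiments.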

[6] = target: NACHT, LRR and PYD domains-containing protein 3 (Homo sapiens) (UniProt Q96P20); test: Inhibition of recombinant human NLRP3 ATPase assessed as hydrolysis of ATP preincubated for 15 mins followed by addition of ATP measured after 40 mins by ADP-Glo assay; summary of the method: as §2
[7] = target: NACHT, LRR and PYD domains-containing protein 3 (Mus musculus) (UniProt Q8R4B8); test: Inhibition of NLRP3 inflammasome in LPS-primed C57BL/6 mouse bone marrow derived macrophages assessed as reduction in ATP-induced IL-1beta production at 1 to 100 uM preincubated for 1 hr followed by stimulation with ATP measured after 30 mins by ELISA
Summary of the method: (§3)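 C57BL/6 bone marrow macrophages, differentiated with 20% L-cell medium, were primed with LPS (1 µg/mL, 3 h). They were then exposed to compound or vehicle for 1 h and stimulated with ATP (5 mM, 30 min). IL-1β released into the medium was measured by ELISA.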

[8] = target: NACHT, LRR and PYD domains-containing protein 3 (Mus musculus) (UniProt Q8R4B8); test: Inhibition of NLRP3 inflammasome in LPS-primed C57BL/6 mouse bone marrow derived macrophages assessed as reduction in nigericin-induced IL-1beta production at 1 to 100 uM preincubated for 1 hr followed by stimulation with nigericin measured after 30 mins by ELISA
Summary of the method: (§4)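 Bone marrow macrophages from C57BL/6 mice, differentiated with 20% L-cell medium, primed with LPS (1 µg/mL, 3 h). Test agent or vehicle was added for 1 h, then ATP (5 mM, 30 min) or nigericin (10 µM, 30 min). IL-1β in the medium was measured by ELISA. LDH in the medium was measured colorimetrically as % of total cellular LDH.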

[9] = target: NACHT, LRR and PYD domains-containing protein 3 (Mus musculus) (UniProt Q8R4B8); test: Inhibition of NLRP3 inflammasome in LPS-primed C57BL/6 mouse bone marrow derived macrophages assessed as reduction in ATP-induced pyroptosis at 1 to 100 uM preincubated for 1 hr followed by stimulation with ATP measured after 30 mins by LDH release assay
Summary of the method: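 LPS-primed (1 µg/mL, 3 h) C57BL/6 bone marrow macrophages were treated with compound or vehicle for 1 h, then given ATP (5 mM, 30 min). LDH in the medium was measured and expressed as percent of total cellular LDH.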

[10] = target: NACHT, LRR and PYD domains-containing protein 3 (Mus musculus) (UniProt Q8R4B8); test: Inhibition of NLRP3 inflammasome in LPS-primed C57BL/6 mouse bone marrow derived macrophages assessed as reduction in nigericin-induced pyroptosis at 1 to 100 uM preincubated for 1 hr followed by stimulation with ATP measured after 30 mins by LDH release assay; summary of the method: as §4
[11] = Cytotoxicity against human THP1 cells assessed as cell viability at 100 uM after 72 hrs by MTT assay; format: cell-based; conditions: THP-1 cells, read-out: Activity; summary of the method: as §1
[12] = Metabolic stability in Sprague-Dawley rat liver microsomes at 100 uM after 2 hrs in presence of NADPH-generating system by UHPLC-MS analysis; format: ADME, microsome; conditions: read-out: Stability
Summary of the method: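 Rat liver microsomes (0.5 mg protein/mL) in 100 mM phosphate buffer pH 7.4 with NADPH-generating system, compound 100 µM final (≤2% DMSO), 37 °C, shaking, up to 120 min. Samples were taken at 0, 15, 30, 60 and 120 min and quenched with acetonitrile on ice. Analysis by UHPLC-MS; runs were also done without NADPH system. ≥3 independent repeats.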

Liver = test: Drug level in Sprague-Dawley rat liver microsomes treated with INF39 at 100 uM up to 2 hrs by UHPLC-MS analysis; format: ADME, microsome
[13] = target: NACHT, LRR and PYD domains-containing protein 3 (Mus musculus) (UniProt Q8R4B8); test: Inhibition of NLRP3 inflammasome in LPS-primed C57BL/6 mouse bone marrow derived macrophages assessed as reduction in ATP-induced IL-1beta production at 10 to 100 uM preincubated for 1 hr followed by stimulation with ATP measured after 30 mins by ELISA; summary of the method: as §3
[14] = target: NACHT, LRR and PYD domains-containing protein 3 (Mus musculus) (UniProt Q8R4B8); test: Inhibition of NLRP3 inflammasome in LPS-primed C57BL/6 mouse bone marrow derived macrophages assessed as reduction in nigericin-induced IL-1beta production at 10 to 100 uM preincubated for 1 hr followed by stimulation with nigericin measured after 30 mins by ELISA; summary of the method: as §4
[15] = target: NACHT, LRR and PYD domains-containing protein 3 (Mus musculus) (UniProt Q8R4B8); test: Inhibition of NLRP3 inflammasome in LPS-primed C57BL/6 mouse bone marrow derived macrophages assessed as reduction in ATP-induced pyroptosis at 10 to 100 uM preincubated for 1 hr followed by stimulation with ATP measured after 30 mins by LDH release assay; summary of the method: as §4
[16] = target: NACHT, LRR and PYD domains-containing protein 3 (Mus musculus) (UniProt Q8R4B8); test: Inhibition of NLRP3 inflammasome in LPS-primed C57BL/6 mouse bone marrow derived macrophages assessed as reduction in nigericin-induced pyroptosis at 10 to 100 uM preincubated for 1 hr followed by stimulation with ATP measured after 30 mins by LDH release assay; summary of the method: as §4
[17] = target: NACHT, LRR and PYD domains-containing protein 3 (Homo sapiens) (UniProt Q96P20); test: Irreversible inhibition of His-FLAG- tagged NLRP3-ATPase (unknown origin) at 100 uM preincubated for 55 mins followed by ATP addition measured after 40 mins by ADP-Glo assay
Summary of the method: (§5)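 His-FLAG NLRP3 (105 ng/well) captured on anti-FLAG-coated, BSA-blocked wells for 3 h at 4 °C. Compound (100 µM final, 2% DMSO) preincubated 55 min at 37 °C. Wells were washed three times (or not washed), then ATP (250 µM) was added for 40 min at 37 °C. ADP was read by ADP-Glo. Equal protein loading was checked by anti-His ELISA.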

[18] = target: NACHT, LRR and PYD domains-containing protein 3 (Homo sapiens) (UniProt Q96P20); test: Irreversible inhibition of His-FLAG- tagged NLRP3-ATPase (unknown origin) at 100 uM preincubated for 55 mins followed by compound wash-out and ATP addition measured after 40 mins by ADP-Glo assay; summary of the method: as §5

Sequence of NACHT, LRR and PYD domains-containing protein 3 (Mus musculus) (Q8R4B8 whole entry, the tested form may be a part): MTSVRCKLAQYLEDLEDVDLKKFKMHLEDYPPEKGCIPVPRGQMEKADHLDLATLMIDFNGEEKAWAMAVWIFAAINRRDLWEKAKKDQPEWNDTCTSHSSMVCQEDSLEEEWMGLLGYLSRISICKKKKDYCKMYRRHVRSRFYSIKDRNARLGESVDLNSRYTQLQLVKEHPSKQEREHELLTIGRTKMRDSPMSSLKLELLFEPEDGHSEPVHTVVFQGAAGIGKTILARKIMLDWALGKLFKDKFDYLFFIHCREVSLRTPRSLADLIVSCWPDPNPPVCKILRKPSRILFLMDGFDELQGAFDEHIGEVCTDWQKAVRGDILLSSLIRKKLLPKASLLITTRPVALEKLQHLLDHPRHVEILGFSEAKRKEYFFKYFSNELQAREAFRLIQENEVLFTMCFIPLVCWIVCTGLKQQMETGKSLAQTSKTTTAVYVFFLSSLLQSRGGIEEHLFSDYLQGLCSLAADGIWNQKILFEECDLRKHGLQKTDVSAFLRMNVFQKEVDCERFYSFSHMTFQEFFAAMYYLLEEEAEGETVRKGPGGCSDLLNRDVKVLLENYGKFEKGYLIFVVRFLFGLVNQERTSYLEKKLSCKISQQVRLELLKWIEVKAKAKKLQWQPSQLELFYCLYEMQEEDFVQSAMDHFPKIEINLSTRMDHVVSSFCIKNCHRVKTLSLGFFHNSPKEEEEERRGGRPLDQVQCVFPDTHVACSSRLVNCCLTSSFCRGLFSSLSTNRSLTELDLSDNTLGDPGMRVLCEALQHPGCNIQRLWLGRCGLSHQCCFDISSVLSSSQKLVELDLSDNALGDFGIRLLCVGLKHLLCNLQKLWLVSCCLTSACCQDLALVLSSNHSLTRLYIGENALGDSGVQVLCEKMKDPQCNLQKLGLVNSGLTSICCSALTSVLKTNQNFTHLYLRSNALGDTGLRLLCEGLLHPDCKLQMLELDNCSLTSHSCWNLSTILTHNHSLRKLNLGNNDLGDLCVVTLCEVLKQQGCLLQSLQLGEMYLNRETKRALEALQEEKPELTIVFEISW
Sequence of NACHT, LRR and PYD domains-containing protein 3 (Homo sapiens) (Q96P20 whole entry, the tested form may be a part): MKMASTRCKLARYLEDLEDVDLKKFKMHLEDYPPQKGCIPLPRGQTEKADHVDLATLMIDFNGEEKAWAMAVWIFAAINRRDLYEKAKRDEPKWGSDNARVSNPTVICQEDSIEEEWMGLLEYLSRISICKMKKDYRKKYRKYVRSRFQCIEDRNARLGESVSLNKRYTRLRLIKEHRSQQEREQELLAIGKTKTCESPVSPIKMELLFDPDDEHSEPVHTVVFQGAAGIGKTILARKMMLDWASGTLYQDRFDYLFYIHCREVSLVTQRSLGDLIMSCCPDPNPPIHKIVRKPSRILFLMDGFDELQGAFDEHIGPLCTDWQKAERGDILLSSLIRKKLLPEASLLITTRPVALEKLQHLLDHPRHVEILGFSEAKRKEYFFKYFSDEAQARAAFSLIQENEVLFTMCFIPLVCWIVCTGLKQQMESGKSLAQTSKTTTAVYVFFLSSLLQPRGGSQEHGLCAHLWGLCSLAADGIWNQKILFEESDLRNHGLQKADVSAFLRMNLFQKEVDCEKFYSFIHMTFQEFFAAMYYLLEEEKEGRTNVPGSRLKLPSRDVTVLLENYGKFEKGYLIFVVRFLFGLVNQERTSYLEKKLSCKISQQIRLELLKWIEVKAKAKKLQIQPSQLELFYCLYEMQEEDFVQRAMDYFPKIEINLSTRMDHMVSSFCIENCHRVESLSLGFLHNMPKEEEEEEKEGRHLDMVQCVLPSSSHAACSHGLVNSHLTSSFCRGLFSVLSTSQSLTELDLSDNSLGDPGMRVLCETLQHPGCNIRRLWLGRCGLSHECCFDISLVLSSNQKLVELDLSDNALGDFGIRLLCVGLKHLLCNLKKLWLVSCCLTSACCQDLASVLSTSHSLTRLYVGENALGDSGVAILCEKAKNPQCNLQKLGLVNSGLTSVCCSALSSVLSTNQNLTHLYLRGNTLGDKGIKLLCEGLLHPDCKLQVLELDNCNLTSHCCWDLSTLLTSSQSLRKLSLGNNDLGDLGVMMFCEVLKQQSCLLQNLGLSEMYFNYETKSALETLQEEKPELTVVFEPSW
Sequence of serum albumin (P02768 whole entry, the tested form may be a part): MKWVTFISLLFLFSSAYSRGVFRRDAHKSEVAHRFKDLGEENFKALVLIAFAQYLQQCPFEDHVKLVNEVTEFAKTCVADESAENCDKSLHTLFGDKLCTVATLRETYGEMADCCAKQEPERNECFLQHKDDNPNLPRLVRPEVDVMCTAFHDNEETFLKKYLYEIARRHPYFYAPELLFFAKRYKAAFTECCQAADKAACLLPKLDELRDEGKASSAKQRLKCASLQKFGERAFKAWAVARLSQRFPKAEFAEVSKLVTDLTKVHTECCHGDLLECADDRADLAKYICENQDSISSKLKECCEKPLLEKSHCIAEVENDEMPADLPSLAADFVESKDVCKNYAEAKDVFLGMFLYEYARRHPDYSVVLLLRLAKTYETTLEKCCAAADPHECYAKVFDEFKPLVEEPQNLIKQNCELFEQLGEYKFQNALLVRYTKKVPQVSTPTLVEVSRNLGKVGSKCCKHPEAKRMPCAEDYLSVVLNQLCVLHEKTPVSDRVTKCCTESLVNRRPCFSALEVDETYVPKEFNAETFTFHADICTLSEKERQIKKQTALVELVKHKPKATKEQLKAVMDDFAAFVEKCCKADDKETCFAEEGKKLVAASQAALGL

Compound | K [1] | CC50 at 72 h [2] | inhibition [3] | inhibition [4] | inhibition [5] | inhibition [6] | Drug metabolism [1] | viability at 72 h, 100 µM [11] | also measured
O=[N+]([O-])/C=C/c1ccc2c(c1)OCO2 | 2.5 M⁻¹ s⁻¹ | 3.2 µM | – | – | – | – | – | – | –
C=C(C(=O)OCC)C(O)c1ccccc1Cl (configuration not stated) | 0.824 M⁻¹ s⁻¹ | 65 µM | 72% | 32% | 80.9% | Dose-dependent effect | – | – | fraction unbound at 5 min (serum albumin): 0.35
COC(=O)/C=C/C(=O)OC [DIMETHYL FUMARATE] | 39 M⁻¹ s⁻¹ | 95.5 µM | inactive | inactive | 65.2% | – | – | – | inhibition [7]: Active; inhibition [8]: Active; inhibition [9]: Active; inhibition [10]: Active
C=C(Cc1ccccc1Cl)C(=O)O | – | > 100 µM | 44% | 22% | 35.8% | Dose-dependent effect | Metabolite not detected | 102% | remaining at 2 h, 100 µM [12]: > 99%; Drug metabolism (Liver): Metabolite_Detected
CC(Cc1ccccc1Cl)C(=O)O (configuration not stated) | – | > 100 µM | 15% | inactive | 5.2% | – | Metabolite not detected | 98.7% | –
Cc1ccc(S(=O)(=O)/C=C/C#N)cc1 | – | 1.5 µM | – | – | – | – | – | – | inhibition [13]: Active; inhibition [14]: Active; inhibition [15]: Active; inhibition [16]: Active
C=C(C(=O)O)C(O)c1ccccc1Cl (configuration not stated) | – | > 100 µM | 69% | 21% | – | Dose-dependent effect | Metabolite not detected | 80.7% | –
C=C(C(=O)OCC)C(OCCC(=O)OCC)c1ccc(Cl)cc1Cl (configuration not stated) | 0.292 M⁻¹ s⁻¹ | > 100 µM | – | 10% | – | – | – | 87.7% | –
C=C(C(=O)OCC)C(O)c1ccc(Cl)cc1Cl (configuration not stated) | 1.34 M⁻¹ s⁻¹ | 68.3 µM | 35% | 19% | 74.4% | Dose-dependent effect | – | – | –
C=C(C(=O)O)C(O)c1ccc(Cl)cc1Cl (configuration not stated) | – | > 100 µM | 43% | 11% | 40.2% | Dose-dependent effect | Metabolite not detected | 88.1% | –
C=C(C(=O)OCC)C(OC(C)=O)c1ccccc1Cl (configuration not stated) | 56.2 M⁻¹ s⁻¹ | 33.3 µM | – | – | – | – | – | – | –
C=C(C(=O)OCC)C(OCCC(=O)OCC)c1ccccc1Cl (configuration not stated) | 0.734 M⁻¹ s⁻¹ | > 100 µM | 56% | 27% | – | Dose-dependent effect | – | 95.7% | –
CCOC(=O)C1=CCOC1c1ccccc1Cl (configuration not stated) | 8.18 M⁻¹ s⁻¹ | – | – | – | – | Dose-dependent effect | – | – | –
CCOC(=O)C(C)Cc1ccccc1Cl (configuration not stated) | – | > 100 µM | 12% | inactive | 3.8% | Dose-dependent effect | Metabolite not detected | 86.1% | inhibition [17]: 10%; inhibition [18]: inactive
C=C(C(=O)OCC)C(OC)c1ccccc1Cl (configuration not stated) | 1.6 M⁻¹ s⁻¹ | > 100 µM | 60% | 24% | 37.2% | Dose-dependent effect | – | 78.1% | –
